The values that follow come from ChEMBL document CHEMBL4007473, “Discovery of Potent and Orally Bioavailable GPR40 Full Agonists Bearing Thiophen-2-ylpropanoic Acid Scaffold” (J Med Chem, 2017).

Structures are written as SMILES. The source made the active and inactive calls. The rule behind the calls is not given here.

Data set [1] addresses T1, Free fatty acid receptor 1 (Homo sapiens, UniProt O14842). As to the kind of experiment: Agonist activity at human GPR40 expressed in CHO cells assessed as increase in intracellular Ca2+ flux by Fluo 4-AM dye based assay. The format is functional, cell-based. (Calcium flux is commonly read through the fluorescence of an indicator in the cells.)
Data set [2] deals with T1, Free fatty acid receptor 1. The data set is described as follows: Agonist activity at human GPR40 expressed in CHO cells assessed as increase in intracellular Ca2+ flux by Fluo 4-AM dye based assay relative to 3-(4-((2',6'-dimethylbiphenyl-3-yl)methoxy)phenyl)propanoic acid. It counts as functional, cell-based. Summed up: (§1)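 CHO cells stably expressing hGPR40 or hGPR120, seeded and incubated overnight at 37 ℃, 5% CO2. Loaded 90 min with Fluo 4-AM (3 μM) and probenecid (2.5 mM) in HBSS/0.1% BSA, washed, equilibrated 10 min. Ca2+ read as change in 585/525 ratio before and after compound addition; EC50 and Emax fitted from curves, Emax relative to reference agonist 4; mean ± SD, three independent experiments.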

Data set [3] has as its target T1, Free fatty acid receptor 1. As to the kind of experiment: Agonist activity at human GPR40 expressed in CHO cells assessed as increase in intracellular Ca2+ flux at 10 uM by Fluo 4-AM dye based assay. The format is functional, cell-based. Summed up: as §1
For data set [4], the target named is T1, Free fatty acid receptor 1. The data set is described as follows: Agonist activity at human GPR40 expressed in CHO cells assessed as increase in intracellular Ca2+ flux at 20 uM by Fluo 4-AM dye based assay. It counts as functional, cell-based. Summed up: as §1
The nature of data set [5]: Inhibition of hepatobiliary transporter in Sprague-Dawley rat sandwich-cultured rat hepatocytes assessed as decrease in d8-TCA by measuring biliary excretion index at 1 to 25 uM incubated for 15 mins followed by d8-TCA addition measured after 15 mins by LC-MS/MS analysis. It counts as ADME. The note with it: 0.25 h. A digest of the protocol:
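Sandwich-cultured hepatocytes from male SD rats exposed to compound 15 min in standard HBSS. Cells rinsed and pre-incubated 15 min at 37 ℃ in standard or Ca2+-free HBSS, then incubated 15 min with compound plus 1 µM d8-TCA. Washed with ice-cold PBS; cellular d8-TCA measured by LC-MS/MS. BEI = (A_HBSS – A_Ca-free)/A_HBSS × 100%.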

The next data set relates to Mus musculus. As to the kind of experiment: Antidiabetic activity in ICR mouse assessed as decrease in blood glucose AUC at 10 mg/kg, po administered 30 mins prior to glucose challenge measured 120 mins post dose by OGTT. It counts as functional, organism-based. A digest of the protocol: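 Six-week-old male ICR mice fasted 16 h, n = 10 per group, dosed orally in 0.5% methylcellulose/20% PEG400 (10 or 20 mg/kg). Oral glucose load 2.5 g/kg by gavage 30 min later. Tail-vein glucose read at -30, 0, 30, 60, 90 and 120 min; AUC0-120 min computed and compared with vehicle.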

The target of data set [6] is Free fatty acid receptor 1 (Mus musculus) (UniProt Q76JU9). The data set is described as follows: Agonist activity at GPR40 in mouse MIN6 cells assessed as increase in 25 mM glucose-stimulated insulin secretion at 10 uM after 1 hr by ELISA. It counts as cell-based. A digest of the protocol: (§2)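 MIN6 cells pre-incubated 2 h at 37 ℃ in KRBH buffer with 0.1% BSA, then stimulated 1 h at 37 ℃ with 2 mM or 25 mM glucose, alone or with test agents. Insulin secreted into supernatant quantified by ELISA; mean ± SD of four independent experiments, compared with DMSO.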
(In general: ELISA stands for enzyme-linked immunosorbent assay.)

The target is the same in data set [7]. The data set is described as follows: Agonist activity at GPR40 in mouse MIN6 cells assessed as increase in 25 mM glucose-stimulated insulin secretion at 300 nM after 1 hr by ELISA. The format is cell-based. A digest of the protocol:
as §2

In data set [8] the target is T1, Free fatty acid receptor 1. As to the kind of experiment: Agonist activity at human GPR40 expressed in HEK293T cells transfected with 0.05 ug of GPR40 expression plasmid assessed as increase in intracellular Ca2+ flux by Fluo 4-AM dye based assay. It counts as functional, cell-based. The note with it: HEK-293T. Summed up:
(§3)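 Plasmid titration: HEK293T cells transiently transfected with 5 μg or 0.05 μg hGPR40 expression plasmid, plated on poly-D-lysine and held 24 h. Loaded with Fluo 4-AM (3 μM) and probenecid (2.5 mM) in HBSS/0.1% BSA for 90 min, washed, equilibrated 10 min. Ca2+ response measured as change in 585/525 ratio after compound addition; mean ± SD of three experiments.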

Data set [9] has as its target T1, Free fatty acid receptor 1. The data set is described as follows: Agonist activity at human GPR40 expressed in HEK293T cells transfected with 5 ug of GPR40 expression plasmid assessed as increase in intracellular Ca2+ flux by Fluo 4-AM dye based assay. The format is functional, cell-based. The note with it: HEK-293T. Summed up: as §3
The target in data set [10] is T2, Free fatty acid receptor 4 (Homo sapiens, UniProt Q5NUL3).
T2 sequence (Q5NUL3 whole entry): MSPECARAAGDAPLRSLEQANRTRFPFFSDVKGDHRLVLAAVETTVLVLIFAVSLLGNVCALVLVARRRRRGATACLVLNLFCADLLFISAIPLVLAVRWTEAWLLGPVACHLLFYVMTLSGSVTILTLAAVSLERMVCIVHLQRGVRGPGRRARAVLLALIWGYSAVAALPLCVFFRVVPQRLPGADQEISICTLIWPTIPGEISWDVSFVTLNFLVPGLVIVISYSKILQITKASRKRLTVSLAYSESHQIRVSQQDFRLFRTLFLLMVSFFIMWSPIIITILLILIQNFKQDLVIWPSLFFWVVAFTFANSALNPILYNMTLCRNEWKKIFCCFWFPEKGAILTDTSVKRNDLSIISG
The data set is described as follows: Agonist activity at human GPR120 expressed in CHO cells assessed as increase in intracellular Ca2+ flux by Fluo 4-AM dye based assay. It counts as functional, cell-based. Summed up: as §1

For data set [11], the target named is T3, Peroxisome proliferator-activated receptor gamma (Homo sapiens, UniProt P37231).
T3 sequence (P37231 whole entry): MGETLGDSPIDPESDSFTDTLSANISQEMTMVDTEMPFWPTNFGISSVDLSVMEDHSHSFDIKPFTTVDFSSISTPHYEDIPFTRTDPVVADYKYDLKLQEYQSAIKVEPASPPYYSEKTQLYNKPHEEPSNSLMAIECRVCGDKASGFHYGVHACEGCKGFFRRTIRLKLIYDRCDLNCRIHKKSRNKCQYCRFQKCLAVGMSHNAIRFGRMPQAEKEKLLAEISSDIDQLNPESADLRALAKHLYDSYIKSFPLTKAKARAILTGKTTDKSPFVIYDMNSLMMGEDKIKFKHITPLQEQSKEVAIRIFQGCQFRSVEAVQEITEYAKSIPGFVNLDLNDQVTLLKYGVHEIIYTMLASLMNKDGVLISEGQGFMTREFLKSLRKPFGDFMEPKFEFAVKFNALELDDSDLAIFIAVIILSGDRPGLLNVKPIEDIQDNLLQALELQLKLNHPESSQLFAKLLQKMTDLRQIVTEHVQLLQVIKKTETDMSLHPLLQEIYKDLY
As to the kind of experiment: Agonist activity at PPARgamma (unknown origin) expressed in HEK293T cells by luciferase reporter gene assay. It counts as cell-based. A general note: Reporter assays use an easily measured gene product as a stand-in for the process of interest.

Sequence of Free fatty acid receptor 1 (Mus musculus) (Q76JU9 whole entry): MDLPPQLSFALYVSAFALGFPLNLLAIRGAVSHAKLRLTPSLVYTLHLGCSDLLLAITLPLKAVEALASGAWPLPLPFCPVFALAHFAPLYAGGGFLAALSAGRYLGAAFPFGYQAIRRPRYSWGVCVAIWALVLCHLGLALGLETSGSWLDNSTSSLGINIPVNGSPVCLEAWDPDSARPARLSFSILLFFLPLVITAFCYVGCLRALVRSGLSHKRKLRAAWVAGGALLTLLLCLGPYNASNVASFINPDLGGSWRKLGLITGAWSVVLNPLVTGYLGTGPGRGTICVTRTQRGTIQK
T1 sequence (O14842 whole entry): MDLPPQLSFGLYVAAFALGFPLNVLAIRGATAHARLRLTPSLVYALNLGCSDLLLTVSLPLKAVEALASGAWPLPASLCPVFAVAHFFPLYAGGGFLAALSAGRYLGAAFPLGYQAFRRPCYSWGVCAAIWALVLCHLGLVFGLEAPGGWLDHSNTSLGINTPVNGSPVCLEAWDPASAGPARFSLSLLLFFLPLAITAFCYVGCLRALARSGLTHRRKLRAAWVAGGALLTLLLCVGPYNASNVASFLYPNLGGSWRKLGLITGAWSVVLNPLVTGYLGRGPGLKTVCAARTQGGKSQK

As to `CCO[C@@H](CC(=O)O)c1ccc(OCc2cccc(-c3c(C)cccc3C)c2)s1`, in data set [1], the EC50 (usually the concentration needed to bring the measured effect to its halfway point) was 40100 nM.
Same read-out and setting: to `N#CCc1ccccc1C#Cc1ccc(CCC(=O)O)s1` belongs 640 nM.
Take `Cc1cccc(C)c1-c1cccc(OCc2cn(CCC(=O)O)nn2)c1`: the Emax – broadly, the maximal effect, on the per cent scale that the assay sets – in data set [2] came to 79.9%. Further, the EC50 in data set [1] is 14700 nM.
Consider `Cc1cccc(C)c1-c1cccc(COc2ccc([C@H](CC(=O)O)c3ccon3)s2)c1`, for which the result in data set [3] was inactive.
On the same count and under the same terms, to `Cc1cccc(C)c1-c1cccc(COc2ccc(C(CC(=O)O)c3c[nH]nn3)s2)c1` (racemic) belongs “inactive”.
For `Cc1cccc(C)c1-c1cccc(COc2cc3sc(C(=O)O)cc3s2)c1`, the outcome in data set [4] was inactive.
Turning to `COC(CC(=O)O)c1ccc(OCc2cccc(-c3c(C)cccc3C)c2)s1` (racemic), the EC50 in data set [1] was 210 nM.
Take `Cc1cc(OCCCS(C)(=O)=O)cc(C)c1-c1cccc(COc2ccc3c(c2)OC[C@H]3CC(=O)O)c1`: the Activity entry in [5] was “Not Active”. The result (in the data set with Mus musculus; in data set [6]; in data set [7]; in data set [9]) was Active. In [8], the result was inactive.
In the case of `Cc1cccc(C)c1-c1cccc(OCc2ccc(CCC(=O)O)s2)c1`, in data set [2], the Emax was determined as 136%. Further, the EC50 in data set [1] was found to be 2420 nM.
The corresponding values for `Cc1cccc(C)c1-c1cccc(COc2cn(CCC(=O)O)nn2)c1` are 97.9% and 14800 nM.
With `CC#C[C@H](CC(=O)O)c1ccc(OCc2cccc(-c3c(C)cc(OCCCS(C)(=O)=O)cc3C)c2)s1`, the EC50 in [1] was determined as 410 nM.
Regarding `NC(=O)c1ccccc1-c1cccc(COc2ccc(CCC(=O)O)s2)c1`, the outcome in data set [3] was inactive.
For `CC/C=C\C/C=C\C/C=C\C/C=C\C/C=C\C/C=C\CCC(=O)O`, the result in data set [8] and in [9] was Active.
As for `CC#CC(CC(=O)O)c1ccc(OCc2cccc(-c3c(C)cc(OCC4(C)COC4)cc3C)c2)s1` (racemic), in data set [1], the 50% effective concentration (EC50) was determined as 450 nM.
For `Cc1cccc(C)c1-c1cccc(OCn2cc(CCC(=O)O)nn2)c1`, the Emax in [2] is 95.6%. In addition, the EC50 in data set [1] worked out at 32200 nM.
Turning to `CCC(CC(=O)O)c1ccc(OCc2cccc(-c3c(C)cccc3C)c2)s1` (racemic), the outcome in data set [3] was inactive.
`Cc1cccc(C)c1-c1cccc(COc2ccc(CCC(=O)O)s2)c1`: the EC50 is greater than 10000 nM in data set [10], greater than 10000 nM in data set [11] and 32 nM in [1]. Besides, the result in data set [6] was inactive. Further, the Emax in data set [2] came to 140%.
Turning to `O=C(O)CCc1ccc(OCc2cccc(-c3ccc(C(F)(F)F)cc3)c2)s1`, the result in data set [3] was inactive.
Same read-out and setting: to `CC#CC(CC(=O)O)c1ccc(OCc2cccc(-c3c(C)cc(OC4CCN(C)CC4)cc3C)c2)s1` (racemic) belongs “inactive”.
For the molecule `CC#CC(CC(=O)O)c1ccc(OCc2ccc(CN3CCC4(C=Cc5ccccc54)CC3)cc2)s1` (centres undefined), the outcome in [4] was inactive.
For `Cc1cccc(C)c1-c1ccc(COc2ccc(CCC(=O)O)s2)cc1`, the result in data set [4] was inactive.
Turning to `Cc1cccc(C)c1-c1cccc(COc2ccc(C(CC(=O)O)C3CC3)s2)c1` (racemic), in data set [1], the EC50 turned out to be 3920 nM.
On the same count and under the same terms, the same measure for `O=C(O)CCc1ccc(OCc2cccc(-c3ccncc3Cl)c2)s1`: 2010 nM.
As to `CCOC(CC(=O)O)c1ccc(OCc2cccc(-c3c(C)cccc3C)c2)s1` (racemic), in [1], the half-maximal effective concentration (EC50) came out at 57 nM.
For `Cc1cccc(C)c1-c1cccc(COc2ccc(C(C)CC(=O)O)s2)c1` (racemic), the result in data set [3] was inactive.
On the same count and under the same terms, the same measure for `N#Cc1ccccc1-c1cccc(COc2ccc(CCC(=O)O)s2)c1`: “inactive”; for `COc1ccccc1-c1cccc(COc2ccc(CCC(=O)O)s2)c1`: “inactive”.
As to `O=C(O)CCc1ccc(OCc2cccc(-c3cc(Cl)nc(Cl)c3)c2)s1`, the outcome in data set [3] was inactive.
Take `Cc1cccc(C)c1-c1cccc(COc2cc3sc(CCC(=O)O)cc3s2)c1`: the result in data set [4] was inactive.
In the case of `CC#CC(CC(=O)O)c1ccc(OCc2cccc(-c3c(C)cc(OCCCS(C)(=O)=O)cc3C)c2)s1` (racemic), the EC50 in [1] worked out at 240 nM.
Same read-out and setting: to `Cc1cccc(C)c1-c1cccc(COc2ccc(CC3SC(=O)NC3=O)s2)c1` (centres undefined) belongs 82 nM.
With `CCCC(CC(=O)O)c1ccc(OCc2cccc(-c3c(C)cccc3C)c2)s1` (racemic), the outcome in data set [3] was inactive.
As for `O=C(O)CCc1ccc(OCc2cccc(-c3ccccc3C(F)(F)F)c2)s1`, the EC50 in [1] was 2710 nM.
With `Cc1cccc(C)c1-c1cccc(COc2ccc(CCC(=O)O)cc2)c1`, in data set [2], the Emax is 100%. In addition, the EC50 in data set [1] was found to be 8 nM.
With `Cc1cccc(C)c1-c1cccc(COc2ccc(C(C#N)CC(=O)O)s2)c1` (racemic), in data set [1], the EC50 stood at 110 nM.
Still for that read-out and setting: the same measure for `COc1ccc(F)c(-c2cccc(COc3ccc(CCC(=O)O)s3)c2)c1`: 580 nM.
`Cc1cccc(C)c1-c1cccc(COc2csc(CCC(=O)O)c2)c1`: the Emax in data set [2] amounted to 135%. Also, the EC50 in [1] was determined as 2320 nM.
As for `CCO[C@H](CC(=O)O)c1ccc(OCc2cccc(-c3c(C)cccc3C)c2)s1`, the EC50 is greater than 10000 nM in [10], greater than 10000 nM in data set [11] and 50 nM in [1]. Further, the result in data set [6] was inactive. For the same molecule, the Emax in data set [2] stood at 147%.
Regarding `CC#CC(CC(=O)O)c1ccc(OCc2cccc(-c3c(C)cccc3C)c2)s1` (racemic), in [1], the EC50 came out at 210 nM.
